Reference: PMC6099444 (Journal of Clinical Pharmacology, 2018)
Entries after “also recorded” stand apart in the source; their conditions may differ.

Columns and labels:
Assay type in all cases: in vivo, human
Urine pharmacokinetics = conditions: for Ae0‐24: urine; for Ae0‐24 / CLR0‐24: geometric LS mean (95% CI)
urine uric acid = test: Urine uric acid pharmacodynamics; conditions: for CLUR, Mean (SD) / FEUA, Mean (SD) / AeUR, Change From Baseline (%) / CLUR, Change From Baseline (%) / FEUA, Change From Baseline (%) / AeUR, Mean (SD) / AeUR, %Change From Baseline / CLUR, %Change From Baseline / FEUA, %Change From Baseline: ALLO 300 mg or both; for AeUR, Change From Baseline (%) / CLUR, Change From Baseline (%) / FEUA, Change From Baseline (%) / AeUR, %Change From Baseline / CLUR, %Change From Baseline / FEUA, %Change From Baseline: mean (SD)
In short: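 Total-catch urine was collected days 1, 7, 8, 14, 21 in intervals from 0–1 to 22–24 h postdose. Water: 240 mL on waking and at 22 h, 160 mL frequently postdose. Uric acid and creatinine were assayed centrally. AeUR = concentration × volume; CLUR = AeUR/plasma urate AUC same interval; fractional excretion = (CLUR/CrCl) × 100; rate = AeUR/interval hours. % change uses time-matched day −1 baseline.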

serum uric acid = test: Serum uric acid pharmacodynamics in adult male subjects with gout; conditions: verinurad 10 mg, allopurinol 300 mg, once daily for 7 days, alone or combined
In short: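 Adult males with gout received a once-daily oral xanthine oxidase inhibitor 300 mg, a urate reabsorption inhibitor 10 mg, or both for 7 days each in a randomized crossover sequence. Fasted overnight before sampling. Serum was drawn days 7, 14, 21 predose to 24 h postdose, with extra predose points day 1, and uric acid measured by a central lab. Read-out is maximum % change from time-matched day −1 baseline.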

[1] = Plasma pharmacokinetics, phase 1b multiple-dose drug-drug interaction study; conditions: for plasma exposure on coadministration, result in words: verinurad: with allopurinol 300 mg, colchicine: with verinurad 10 mg
In short: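 Adult males with gout were randomized 1:1 to two sequences. They took a once-daily oral xanthine oxidase inhibitor 300 mg or urate reabsorption inhibitor 10 mg alone (days 1–7), both (days 8–14), then the other agent (days 15–21). Fasted overnight, no food 4 h postdose. Plasma was sampled days −1, 7, 14, 21 predose to 24 h. Parent and metabolite were measured by LC-MS/MS (methanol precipitation, isotope internal standards). Noncompartmental Tmax, Cmax, AUC0‐24; geometric LS mean ratio combo/alone.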

[2] = treatment ALLO 300 mg once daily
[3] = treatment VERU 10 mg + ALLO 300 mg once daily
[4] = 0‐ to 12‐hour interval, VERU 10 mg
[5] = 0‐ to 12‐hour interval, multiple daily doses VERU 10 mg
[6] = 0‐ to 24‐hour interval, VERU 10 mg
[7] = 12‐ to 24‐hour interval, VERU 10 mg
[8] = VERU 10 mg + ALLO 300 mg compared with allopurinol alone
[9] = VERU 10 mg + ALLO 300 mg compared with allopurinol alone, plasma
[10] = VERU 10 mg + ALLO 300 mg compared with allopurinol alone, plasma, listed as oxypurinol
[11] = treatment VERU 10 mg once daily

| Ae0‐24 (Urine pharmacokinetics; [2]) | Ae0‐24 (Urine pharmacokinetics; [3]) | Structure (SMILES) | CLUR, Mean (SD) (urine uric acid; [4]) | FEUA, Mean (SD) (urine uric acid; [4]) | AeUR, Change From Baseline (%) (urine uric acid; [4]) | CLUR, Change From Baseline (%) (urine uric acid; [4]) | FEUA, Change From Baseline (%) (urine uric acid; [4]) | AeUR, Mean (SD) (urine uric acid; [5]) | AeUR, Mean (SD) (urine uric acid; [6]) | CLUR, Mean (SD) (urine uric acid; [6]) | FEUA, Mean (SD) (urine uric acid; [6]) | AeUR, %Change From Baseline (urine uric acid; [6]) | CLUR, %Change From Baseline (urine uric acid; [6]) | FEUA, %Change From Baseline (urine uric acid; [6]) | CLUR, Mean (SD) (urine uric acid; [7]) | FEUA, Mean (SD) (urine uric acid; [7]) | AeUR, Change From Baseline (%) (urine uric acid; [7]) | CLUR, Change From Baseline (%) (urine uric acid; [7]) | FEUA, Change From Baseline (%) (urine uric acid; [7]) | maximum decrease in serum urate (serum uric acid) [%] | other results |
| --- | --- | --- | --- | --- | --- | --- | --- | --- | --- | --- | --- | --- | --- | --- | --- | --- | --- | --- | --- | --- | --- |
| 25.4 (22.1‐29.2) mg | 22.7 (19.2‐26.9) mg | Oc1ncnc2[nH]ncc12 [Allopurinol, allopurinol] | 6.50 (1.18) mL/min | 4.06 (0.47) % | −46.8 (7.3) % | −6.0 (12.0) % | −9.7 (9.2) % | 231 (45) mg | 363 (73) mg | 5.00 (1.13) mL/min | 3.69 (0.59) % | −47.4 (7.6) % | −8.50 (14.8) % | −12.0 (12.2) % | 3.62 (1.30) mL/min | 3.19 (0.62) % | −45.4 (14.5) % | −9.4 (23.2) % | −7.6 (14.6) % | 43 | decrease in 24 hr fractional excretion of urate compared with baseline (urine uric acid; 0-24 h, allopurinol 300 mg): 12.0%; decrease in CLUR compared with baseline (urine uric acid; 0-24 h, allopurinol 300 mg): 8.5%; decrease in 24‐hour AeUR compared with baseline (urine uric acid; 0-24 h, allopurinol 300 mg alone or with verinurad 10 mg): 47.4%; decrease in rate of uric acid excretion (urine uric acid; 2‐3 hour urine collection interval postdose, allopurinol 300 mg): 46%; maximum rate of uric acid excreted in urine compared with the maximum observed baseline rate (urine uric acid; highest mean rate, 2‐3 hour urine collection interval postdose (combination 2‐3 and 3‐4 hour), verinurad 10 mg, allopurinol 300 mg): −46%; AUC on coadministration of verinurad, result in words [1, 8]: unaffected; also recorded: unaltered; increase in Cmax on coadministration of verinurad [1, 9]: 33%; Cmax ([1]; treatment ALLO 300 mg once daily, plasma, geometric LS mean (95% CI)): 1.13 (0.89‐1.43) μg/mL |
| – | – | COc1cc2c(c(OC)c1OC)-c1ccc(OC)c(=O)cc1[C@@H](NC(C)=O)CC2 [Colchicine, colchicine, reference compound] | – | – | – | – | – | – | – | – | – | – | – | – | – | – | – | – | – | – | plasma exposure on coadministration, result in words [1]: unaltered |
| 231 (216‐248) mg | 275 (262‐290) mg | O=c1[nH]c(=O)c2c[nH]nc2[nH]1 [Oxypurinol, oxypurinol] | – | – | – | – | – | – | – | – | – | – | – | – | – | – | – | – | – | – | increase in renal clearance on coadministration of verinurad (Urine pharmacokinetics; [8]): 93%; increase in urinary excretion on coadministration of verinurad (Urine pharmacokinetics; [8]): 19%; decrease in AUC on coadministration of verinurad [1, 9]: 38%; decrease in Cmax on coadministration of verinurad [1, 9]: 32%; decrease in AUC on coadministration of verinurad [1, 10]: approximately 38%; decrease in Cmax on coadministration of verinurad [1, 10]: approximately 32%; Cmax ([1]; male, human, plasma, oral, 300 mg): 12800 ng/mL |
| – | 67.2 (51.7‐87.4) μg | CC(C)(Sc1ccncc1-c1ccc(C#N)c2ccccc12)C(=O)O [Verinurad] | 16.3 (4.57) mL/min | 11.6 (3.77) % | 21.4 (23.3) % | 153 (77.0) % | 160 (96.6) % | 490 (71) mg | 739 (84) mg | 11.5 (2.74) mL/min | 9.19 (3.28) % | 9.9 (21.5) % | 122 (105) % | 77.4 (36.0) % | 6.74 (0.96) mL/min | 5.88 (1.78) % | 4.2 (48.0) % | 95.5 (148) % | 49.9 (21.9) % | 51 | CLR0‐24 (Urine pharmacokinetics; [3]): 9.75 (7.73‐12.3) mL/min; CLR0‐24 (Urine pharmacokinetics; [11]): 9.28 (7.43‐11.6) mL/min; Ae0‐24 (Urine pharmacokinetics; [11]): 66.8 (51.8‐86.1) μg; AeUR, Mean (SD) (urine uric acid; [7]): 250 (52) mg; plasma exposure on coadministration, result in words [1]: unaffected |
